Five compounds from ChEMBL document CHEMBL4038313, “Expanding the Antiviral Spectrum of 3-Fluoro-2-(phosphonomethoxy)propyl Acyclic Nucleoside Phosphonates: Diamyl Aspartate Amidate Prodrugs” (J Med Chem, 2017) can be followed below.

Data set [1] can be described thus: Cytotoxic activity against HEL cells assessed as alteration of cell morphology after 3 days by microscopic method. Format: cell-based. The following applies: human. In a few lines:
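HEL cells with compound; MCC is the lowest concentration giving microscopically detectable alteration of cell morphology.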

Data set [2] in a line: Selectivity index, ratio of CC50 for human TZM-bl cells to EC50 for CXCR4-tropic HIV-1 NL4-3 infected in human TZM-bl cells. Format: toxicity, cell-based. The following applies: read-out: Ratio CC50/EC50.
Data set [3] deals with Human betaherpesvirus 5. Nature of the data set: Antiviral activity against HCMV Davis strain infected in HEL cells assessed as inhibition of virus-induced cytopathic effect. As to conditions: Human betaherpesvirus 5, Davis. Format: functional, cell-based. Summed up: (§1)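 HEL fibroblast monolayers inoculated with 100 CCID50 HCMV (AD-169, Davis) or 20 PFU VZV (TK+ Oka, TK− 07-1). Adsorbed 1–2 h, inoculum removed, then incubated with compound dilutions. HCMV cytopathicity or VZV plaques scored once untreated infected controls reached completion. EC50 is 50% reduction. SI is CC50/EC50, and the potency ratio is the ratio of EC50s.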

In the next data set the test system is Hepatitis B virus. Nature of the data set: Antiviral activity against HBV ayw1 infected in human HepG2(2.2.15) cells assessed as reduction in viral replication by measuring extracellular viral DNA copy number after 6 days by real-time qPCR method. In kind it is functional, cell-based. As to conditions: ayw1, HepG2 2.2.15, 144 h. Summed up:
(§2)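 HepG2.2.15 cells (two copies of HBV ayw1 genome), 1.5 × 10^4/well in DMEM with 2% FBS and 380 μg/mL G418. After 16–24 h, compound added in triplicate, medium with compound renewed at day 3. Supernatant collected at day 6, Pronase-treated, and extracellular HBV DNA measured by TaqMan qPCR (precore/core) against an HBV DNA standard curve. EC50/EC90 derived; CC50 by MTS uptake.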

Data set [4] is described as follows: Cytotoxicity against human HepG2.2.15 cells assessed as cell viability by tetrazolium dye uptake assay. In kind it is cell-based, HepG2 2.2.15. Summed up: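 HepG2.2.15 cells (two integrated copies of HBV ayw1 genome) were seeded at 1.5 × 10^4 cells/well in DMEM with 2% FBS, 380 μg/mL G418, glutamine, antibiotics and nonessential amino acids. After 16−24 h, medium with various compound concentrations was added in triplicate and renewed on day 3. After 6 days of treatment, viability was read by MTS uptake and CC50 was calculated.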

Data set [5] concerns Human alphaherpesvirus 3. Nature of the data set: Antiviral activity against thymidine kinase deficient Varicella-Zoster virus 07-1 infected in HEL cells assessed as inhibition of plaque formation. In kind it is functional, cell-based. The following applies: Human alphaherpesvirus 3, 07-1, HEL. In a few lines: as §1
The subject of data set [6] is Human immunodeficiency virus 1. Nature of the data set: Antiviral activity against CXCR4-tropic HIV-1 NL4-3 infected in human TZM-bl cells assessed as inhibition of virus-induced cytopathic effect preincubated with cells for 30 mins followed by viral infection measured after 48 hrs in presence of p-24 HIV-1 Ag by luciferase reporter gene assay. In kind it is functional, cell-based. The following applies: Human immunodeficiency virus 1, NL4-3, TZM-bl. Summed up:
(§3)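 TZM-bl cells, 1 × 10^4 per well in DMEM with 10% FBS and 10 mM […], incubated 30 min at 37 °C with compound. Then HIV-1 NL4.3 (X4) or BaL (R5) added at 100 pg p24 Ag per well. After 48 h, cells lysed with luciferase substrate. Tat-induced luminescence read after 10 min dark incubation as a measure of replication.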

Data set [7] concerns Human betaherpesvirus 5. The data set is described as follows: Antiviral activity against Human cytomegalovirus AD169 infected in HEL cells assessed as inhibition of virus-induced cytopathic effect. In kind it is functional, cell-based. As to conditions: Human betaherpesvirus 5, AD169, HEL. Summed up:
as §1

Data set [8] in a line: Selectivity index, ratio of CC50 for HepG2.2.15 cells to EC50 for HBV ayw1 infected in human HepG2(2.2.15) cells assessed as reduction in viral replication by measuring extracellular viral DNA copy. Summed up:
as §2

The subject of data set [9] is Human alphaherpesvirus 3. The data set is described as follows: Antiviral activity against thymidine kinase expressing Varicella-Zoster virus Oka strain assessed as inhibition of plaque formation. In kind it is functional. As to conditions: Human alphaherpesvirus 3, strain Oka vaccine. Summed up:
as §1

A short description of data set [10]: Selectivity index, ratio of CC50 for human TZM-bl cells to EC50 for CCR5 tropic HIV1 BaL infected in human TZM-bl cells. Format: toxicity, cell-based. The following applies: read-out: Ratio CC50/EC50.
In data set [11] the test system is Human immunodeficiency virus 1. The data set is described as follows: Antiviral activity against CCR5 tropic HIV1 BaL infected in human TZM-bl cells assessed as inhibition of virus-induced cytopathic effect preincubated with cells for 30 mins followed by viral infection measured after 48 hrs in presence of p-24 HIV-1 Ag by luciferase reporter gene assay. The following applies: Human immunodeficiency virus 1, BaL. Format: functional, cell-based. Summed up:
as §3

A short description of data set [12]: Cytotoxicity against human TZM-bl cells assessed as cell viability by tetrazolium dye assay. Format: cell-based.

Regarding `Cc1cn(C[C@@H](CF)OCP(=O)(O)O)c(=O)[nH]c1=O`, the MCC at 72 h in data set [1] is over 338 µM. The selectivity ratio in data set [2] is over 2; in data set [10], 1. For the same compound, the EC50 in the data set with Human betaherpesvirus 5 [3] is over 338 µM; in the data set with Hepatitis B virus, over 100 µM; with Human alphaherpesvirus 3 [5], 338 µM; in data set [6] it was 56.8 µM; in the data set on Human betaherpesvirus 5 [7], over 338 µM; in the data set with Human alphaherpesvirus 3 [9], over 338 µM. Besides, in [11], the concentration for a half-maximal effect (EC50) is over 100 µM. The EC90 in the data set with Hepatitis B virus is over 100 µM. The CC50 in data set [4] and in [12] was over 100 µM each time. The “Ratio CC50/EC50” value in data set [8] was determined as 1.

As for `Cc1cn(C[C@H](CF)OCP(=O)(O)O)c(=O)[nH]c1=O`, in data set [1], the MCC at 72 h was over 338 µM. Also, the values for the selectivity ratio in data set [2] and in data set [10] were over 2 and 1, respectively. Further, the EC50 in the data set on Human betaherpesvirus 5 [3] is over 338 µM; in the data set with Hepatitis B virus it was over 100 µM; with Human alphaherpesvirus 3 [5], over 338 µM; in [6], 54.8 µM; in the data set with Human betaherpesvirus 5 [7], over 338 µM; in the data set on Human alphaherpesvirus 3 [9], over 338 µM. In addition, the concentration giving a half-maximal response (EC50) in data set [11] was over 100 µM. Moreover, in the data set on Hepatitis B virus, the concentration for an effect of 90% (EC90) is over 100 µM. In addition, the cytotoxic concentration (CC50) in data set [4] and in data set [12] was over 100 µM each time. Further, the “Ratio CC50/EC50” value in data set [8] is recorded as 1.

On to `Nc1ccn(C[C@H](CF)OCP(=O)(O)O)c(=O)n1`, for which the MCC at 72 h in [1] was over 356 µM. The selectivity ratio in data set [2] was over 2; in data set [10], 1. In addition, the EC50 was over 356 µM in the data set on Human betaherpesvirus 5 [3]; over 100 µM with Hepatitis B virus; over 356 µM in the data set with Human alphaherpesvirus 3 [5]; 54.1 µM in [6]; over 356 µM with Human betaherpesvirus 5 [7]; over 356 µM in the data set with Human alphaherpesvirus 3 [9]. In addition, the EC50 in [11] is over 100 µM. In addition, the 90% effect concentration (EC90) with Hepatitis B virus is over 100 µM. The CC50 in [4] and in data set [12] was over 100 µM each time. Further, the “Ratio CC50/EC50” value in [8] is listed as 1.

In the case of `CCCCCOC(=O)C[C@H](NP(=O)(CO[C@@H](CF)Cn1ccc(N)nc1=O)Oc1ccccc1)C(=O)OCCCCC` (stereo not given in full), the MCC at 72 h in data set [1] came to 32.6 µM. For the same compound, the selectivity ratio in data set [2] and in data set [10] was under 1 in each case. Besides, the EC50 in the data set with Human betaherpesvirus 5 [3] is over 32.6 µM; in the data set with Hepatitis B virus, 28 µM; in the data set with Human alphaherpesvirus 3 [5], over 32.6 µM; in data set [6], over 54.2 µM; in the data set with Human betaherpesvirus 5 [7] it was over 32.6 µM; in the data set on Human alphaherpesvirus 3 [9], over 32.6 µM. Besides, the EC50 in [11] was over 54.2 µM. The concentration for an effect of 90% (EC90) in the data set with Hepatitis B virus was found to be 91.5 µM. Besides, the cytotoxic concentration (CC50) was determined as 33.5 µM in [4] and 54.2 µM in data set [12]. Further, the “Ratio CC50/EC50” value in [8] amounted to 1.

Regarding `CCCCCOC(=O)C[C@H](NP(=O)(CO[C@@H](CF)Cn1cc(C)c(=O)[nH]c1=O)Oc1ccccc1)C(=O)OCCCCC` (stereo not given in full), the MCC at 72 h in data set [1] was determined as 31.9 µM. Besides, the selectivity ratio in data set [2] and in [10] was 1 each time. The EC50 is over 31.9 µM in the data set with Human betaherpesvirus 5 [3]; 47 µM in the data set with Hepatitis B virus; 12.7 µM with Human alphaherpesvirus 3 [5]; over 100 µM in [6]; over 31.9 µM in the data set on Human betaherpesvirus 5 [7]; 31.9 µM in the data set on Human alphaherpesvirus 3 [9]. For the same compound, the concentration for a half-maximal effect (EC50) in [11] was over 100 µM. Moreover, the concentration for an effect of 90% (EC90) in the data set on Hepatitis B virus was over 100 µM. For the same compound, the CC50 is 34.2 µM in [4] and over 100 µM in data set [12]. Moreover, in data set [8], the “Ratio CC50/EC50” value is under 1.
